Test results reported in ChEMBL document CHEMBL4715736, “Identification of anticancer agents based on the thieno[2,3-b]pyridine and 1H-pyrazole molecular scaffolds” (2016).

Experiments:
Format in all cases: functional
Details in all cases: read-out: Activity
[1] = tested on: SW-620; experiment: Growth inhibition of human SW-620 cells assessed as cell growth at 100 uM incubated for 48 hrs by sulforhodamine B assay relative to control
[2] = tested on: MOLT-4; experiment: Growth inhibition of human MOLT-4 cells assessed as cell growth at 0.01 uM incubated for 48 hrs by sulforhodamine B assay relative to control
[3] = tested on: UO-31; experiment: Growth inhibition of human UO-31 cells assessed as cell growth at 10 uM incubated for 48 hrs by sulforhodamine B assay relative to control
Procedure, shortened: (§1)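 Run by the NCI Developmental Therapeutics Program as part of its 60-line human tumour panel. Each compound tested at a single 10 µM dose. Growth expressed as % relative to untreated control cells (100%).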

[4] = tested on: HT-29; experiment: Growth inhibition of human HT-29 cells assessed as cell growth at 10 uM incubated for 48 hrs by sulforhodamine B assay relative to control
Procedure, shortened: (§2)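 Submitted to the NCI Developmental Therapeutics Program for the NCI60 human tumour cell line panel. First screen at a single 10 µM concentration. Read-out is growth relative to untreated control cells set at 100%.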

[5] = tested on: CAKI-1; experiment: Growth inhibition of human CAKI-1 cells assessed as cell growth at 10 uM incubated for 48 hrs by sulforhodamine B assay relative to control
Procedure, shortened: (§3)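 NCI Developmental Therapeutics Program NCI60 panel. Compounds that were active in the 10 µM one-dose screen went on to dose–response testing. Growth at each concentration is expressed relative to untreated control (100%). GI50 (concentration giving 50% of maximal inhibition of proliferation) and TGI (concentration giving total growth inhibition) were derived from the curves.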

[6] = tested on: NCI-H522; experiment: Growth inhibition of human NCI-H522 cells assessed as cell growth at 10 uM incubated for 48 hrs by sulforhodamine B assay relative to control; procedure, shortened: as §2
[7] = tested on: NCI-H226; experiment: Growth inhibition of human NCI-H226 cells assessed as cell growth at 10 uM incubated for 48 hrs by sulforhodamine B assay relative to control; procedure, shortened: as §2
[8] = tested on: NCI/ADR-RES; experiment: Growth inhibition of human NCI/ADR-RES cells assessed as cell growth at 10 uM incubated for 48 hrs by sulforhodamine B assay relative to control; procedure, shortened: as §2
[9] = tested on: SK-MEL-2; experiment: Growth inhibition of human SK-MEL-2 cells assessed as cell growth at 10 uM incubated for 48 hrs by sulforhodamine B assay relative to control; procedure, shortened: as §1
[10] = tested on: Hs-578T; experiment: Growth inhibition of human Hs-578T cells assessed as cell growth at 0.1 uM incubated for 48 hrs by sulforhodamine B assay relative to control
[11] = tested on: A498; experiment: Growth inhibition of human A498 cells assessed as cell growth at 10 uM incubated for 48 hrs by sulforhodamine B assay relative to control; procedure, shortened: as §3
[12] = tested on: CCRF-CEM; experiment: Growth inhibition of human CCRF-CEM cells assessed as cell growth at 0.01 uM incubated for 48 hrs by sulforhodamine B assay relative to control; procedure, shortened: as §3
[13] = tested on: MOLT-4; experiment: Growth inhibition of human MOLT-4 cells assessed as cell growth at 10 uM incubated for 48 hrs by sulforhodamine B assay relative to control; procedure, shortened: as §2
[14] = tested on: MDA-MB-435; experiment: Growth inhibition of human MDA-MB-435 cells assessed as cell growth at 10 uM incubated for 48 hrs by sulforhodamine B assay relative to control; procedure, shortened: as §2
[15] = tested on: BT-549; experiment: Growth inhibition of human BT-549 cells assessed as cell growth at 10 uM incubated for 48 hrs by sulforhodamine B assay relative to control
Procedure, shortened: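 NCI Developmental Therapeutics Program NCI60 human tumour cell line panel, one-dose primary screen with every compound at 10 µM. Growth is expressed as % of untreated control cells (100%).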

[16] = tested on: K562; experiment: Growth inhibition of human K562 cells assessed as cell growth at 10 uM incubated for 48 hrs by sulforhodamine B assay relative to control; procedure, shortened: as §2
[17] = tested on: NCI-H460; experiment: Growth inhibition of human NCI-H460 cells assessed as cell growth at 0.01 uM incubated for 48 hrs by sulforhodamine B assay relative to control
[18] = tested on: TK-10; experiment: Growth inhibition of human TK-10 cells assessed as cell growth at 10 uM incubated for 48 hrs by sulforhodamine B assay relative to control; procedure, shortened: as §1
[19] = tested on: SNB-75; experiment: Growth inhibition of human SNB-75 cells assessed as cell growth at 10 uM incubated for 48 hrs by sulforhodamine B assay relative to control; procedure, shortened: as §1
[20] = tested on: Hs-578T; experiment: Growth inhibition of human Hs-578T cells assessed as cell growth at 10 uM incubated for 48 hrs by sulforhodamine B assay relative to control; procedure, shortened: as §2
[21] = tested on: SF-268; experiment: Growth inhibition of human SF-268 cells assessed as cell growth at 10 uM incubated for 48 hrs by sulforhodamine B assay relative to control; procedure, shortened: as §1
[22] = tested on: HCT-15; experiment: Growth inhibition of human HCT-15 cells assessed as cell growth at 10 uM incubated for 48 hrs by sulforhodamine B assay relative to control; procedure, shortened: as §2
[23] = tested on: SW-620; experiment: Growth inhibition of human SW-620 cells assessed as cell growth at 10 uM incubated for 48 hrs by sulforhodamine B assay relative to control; procedure, shortened: as §1
[24] = tested on: IGROV-1; experiment: Growth inhibition of human IGROV-1 cells assessed as cell growth at 1 uM incubated for 48 hrs by sulforhodamine B assay relative to control
[25] = tested on: 786-0; experiment: Growth inhibition of human 786-0 cells assessed as cell growth at 10 uM incubated for 48 hrs by sulforhodamine B assay relative to control; procedure, shortened: as §3
[26] = tested on: SK-OV-3; experiment: Growth inhibition of human SK-OV-3 cells assessed as cell growth at 10 uM incubated for 48 hrs by sulforhodamine B assay relative to control; procedure, shortened: as §1
[27] = tested on: PC-3; experiment: Growth inhibition of human PC-3 cells assessed as cell growth at 10 uM incubated for 48 hrs by sulforhodamine B assay relative to control; procedure, shortened: as §1
[28] = tested on: HCC 2998; experiment: Growth inhibition of human HCC 2998 cells assessed as cell growth at 0.01 uM incubated for 48 hrs by sulforhodamine B assay relative to control; procedure, shortened: as §3
[29] = tested on: SR; experiment: Growth inhibition of human SR cells assessed as cell growth at 10 uM incubated for 48 hrs by sulforhodamine B assay relative to control; procedure, shortened: as §1
[30] = tested on: MDA-MB-231; experiment: Growth inhibition of human MDA-MB-231 cells assessed as cell growth at 10 uM incubated for 48 hrs by sulforhodamine B assay relative to control; procedure, shortened: as §2
[31] = tested on: MDA-MB-468; experiment: Growth inhibition of human MDA-MB-468 cells assessed as cell growth at 100 uM incubated for 48 hrs by sulforhodamine B assay relative to control
[32] = tested on: T47D; experiment: Growth inhibition of human T47D cells assessed as cell growth at 1 uM incubated for 48 hrs by sulforhodamine B assay relative to control
[33] = tested on: HL-60(TB); experiment: Growth inhibition of human HL-60(TB) cells assessed as cell growth at 10 uM incubated for 48 hrs by sulforhodamine B assay relative to control
Procedure, shortened: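 Screened by the NCI Developmental Therapeutics Program on its panel of 60 human tumour cell lines. Compounds were first tested at a single 10 µM dose, and compounds active there went to dose-response curves. Growth is expressed relative to untreated control (100%). GI50 (50% of maximal proliferation inhibition) and TGI (total growth inhibition) were derived from the dose-response data.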

Row | Structure (SMILES) | growth at 100 µM [1] | growth at 0.01 µM [2] | growth at 10 µM [3] | growth at 10 µM [5] | growth at 10 µM [7] | growth at 10 µM [8] | growth at 0.1 µM [10] | growth at 10 µM [11] | growth at 0.01 µM [12] | growth at 10 µM [13] | growth at 10 µM [14] | growth at 10 µM [16] | growth at 0.01 µM [17] | growth at 10 µM [20] | growth at 10 µM [21] | growth at 10 µM [22] | growth at 10 µM [23] | growth at 1 µM [24] | growth at 10 µM [25] | growth at 0.01 µM [28] | further results
1 | Nc1c(C(=O)Nc2ccccc2)sc2nc3c(cc12)CN(Cc1ccccc1)CC3 | 23% | 97% | 41% | 56% | 31% | 56% | 92% | -17% | 96% | 81% | 34% | 48% | 101% | -11% | 38% | 66% | 63% | 101% | 54% | 90% | growth at 10 µM [4]: 77%; growth at 10 µM [6]: 70%; growth at 10 µM [9]: 70%; growth at 10 µM [15]: 65%; growth at 10 µM [18]: 19%; growth at 10 µM [19]: -54%; growth at 10 µM [26]: 12%; growth at 10 µM [27]: 70%; growth at 10 µM [29]: 54%; growth at 10 µM [30]: 37%; growth at 100 µM [31]: 22%; growth at 1 µM [32]: 83%
2 | Cc1cc(C)c(NC(=O)c2sc3nc4c(cc3c2N)CN(Cc2ccccc2)CC4)c(C)c1 | -43% | 99% | 37% | 18% | 36% | -18% | 91% | -7% | 100% | 21% | -11% | 13% | 99% | 15% | 42% | 12% | 13% | 85% | 23% | 105% | growth at 10 µM [4]: 3%; growth at 10 µM [6]: -13%; growth at 10 µM [9]: 34%; growth at 10 µM [15]: 30%; growth at 10 µM [18]: 31%; growth at 10 µM [26]: 36%; growth at 10 µM [27]: 25%; growth at 10 µM [30]: 38%; growth at 100 µM [31]: -1%; growth at 1 µM [32]: 77%
3 | COc1cccc(NC(=O)c2sc3nc4c(cc3c2N)CN(Cc2ccccc2)CC4)c1 | -5% | 102% | 24% | 53% | 41% | 28% | 92% | 29% | 99% | 69% | 3% | 16% | 101% | 5% | 18% | 30% | 30% | 90% | 22% | 97% | growth at 10 µM [4]: 16%; growth at 10 µM [6]: 61%; growth at 10 µM [9]: 51%; growth at 10 µM [15]: 23%; growth at 10 µM [18]: 28%; growth at 10 µM [19]: -38%; growth at 10 µM [26]: 11%; growth at 10 µM [27]: 54%; growth at 10 µM [29]: 40%; growth at 10 µM [30]: 54%; growth at 100 µM [31]: -8%; growth at 1 µM [32]: 71%
4 | Cc1ccc(NC(=O)c2sc3nc4c(cc3c2N)C(=O)CCC4)cc1C | 18% | 103% | 45% | 35.7% | 56% | 9% | 88% | -16% | 94% | 27.6% | -67% | 5% | 102% | 18% | 42.7% | 27% | 15% | 51% | 29% | 99% | growth at 10 µM [4]: 1%; growth at 10 µM [6]: -9.22%; growth at 10 µM [33]: -21%; growth at 10 µM [9]: 31%; growth at 10 µM [15]: 63%; growth at 10 µM [18]: 56%; growth at 10 µM [19]: -10.3%; growth at 10 µM [26]: 4.9%; growth at 10 µM [29]: 11%; growth at 10 µM [30]: 22%; growth at 100 µM [31]: -1%; growth at 1 µM [32]: 23%
5 | Cc1cccc(NC(=O)c2sc3nc4c(cc3c2N)C(=O)CCC4)c1 | 3% | 97% | 41.2% | 26% | 43% | 5% | 76% | -12.2% | 96% | 42% | -65% | 16% | 104% | -7% | 33% | 18% | 21% | 42% | 15% | 97% | growth at 10 µM [4]: -1%; growth at 10 µM [6]: -22%; growth at 10 µM [9]: 13%; growth at 10 µM [15]: 32%; growth at 10 µM [18]: 57%; growth at 10 µM [19]: 4.87%; growth at 10 µM [26]: 3%; growth at 10 µM [27]: 20%; growth at 10 µM [30]: 20%; growth at 100 µM [31]: 5%; growth at 1 µM [32]: 29%
6 | CCc1cccc(C)c1NC(=O)c1sc2nc3c(cc2c1N)C(=O)CCC3 | 14% | 98% | 29% | 38% | 49% | -3% | 90% | -13% | 97% | 17.9% | -36% | 2% | 101% | 24.8% | 38% | 16% | 23% | 59% | 28% | 99% | growth at 10 µM [33]: -30%; growth at 10 µM [19]: -2.83%; growth at 10 µM [27]: 23.3%; growth at 10 µM [29]: 2.24%; growth at 10 µM [30]: 14%; growth at 100 µM [31]: -18%; growth at 1 µM [32]: 28%
